{"data": "Experimental data pooled from the literature", "target": "Mitogen-activated protein kinase kinase kinase 1 (MAP3K1, Homo sapiens, UniProt Q13233)", "note": "Each line is one published result; the experiments were not run side by side."}
{"Structure (SMILES)": "CNC(=O)[C@@H]1CC[C@@H](n2c(-c3ccc4cnccc4c3)nc3ccc(C(=O)NCc4cccc(C(N)=O)c4)cc32)C1", "effect on": "binding", "method": "competition with immobilised ligand", "tested at": "1 µM", "remaining binding": "95%"}
{"Structure (SMILES)": "CNC(=O)Nc1ccc2c(c1)CC[C@@]21OC(=O)N(CC(=O)N(Cc2ccc(F)cc2)[C@@H](C)C(F)(F)F)C1=O", "effect on": "cell-free assay", "method": "competition with immobilised ligand", "tested at": "1 µM", "remaining binding": "68%"}
{"Structure (SMILES)": "CN(C)c1nccc(-c2cnc3ncccn23)n1", "effect on": "binding", "tested at": "1 µM", "remaining binding": "100%"}
{"Structure (SMILES)": "COc1cnc(Nc2cccc(S(N)(=O)=O)c2)nc1N1CCN(c2ccccc2)C(=O)C1", "effect on": "binding", "method": "competition with immobilised ligand", "tested at": "1 µM", "remaining binding": "96%"}
{"Structure (SMILES)": "C=CC(=O)N1CCC(C(=O)NCC(=O)N2CCN(c3nc(-c4cnc(N)nc4C(F)F)nc(N4CCOCC4)n3)CC2)CC1", "effect on": "binding", "method": "competition with immobilised ligand", "tested at": "1 µM", "remaining binding": "93%"}
{"Structure (SMILES)": "C[C@@H](c1ccc(-n2cnc3c(N)ncnc32)cc1)N1CCc2nn(C)c(Cc3ccccc3)c2C1=O", "effect on": "binding", "method": "competition with immobilised ligand", "tested at": "0.1 µM", "remaining binding": "60%"}
{"Structure (SMILES)": "C[C@H]1CCN(c2nccc(-c3cnn4ncccc34)n2)C1", "effect on": "binding", "tested at": "1 µM", "remaining binding": "83%"}
{"Structure (SMILES)": "CNC(=O)Nc1ccc2c(c1)[C@@]1(CC2)OC(=O)N(CC(=O)N(Cc2ccc(F)cc2)[C@@H](C)C(F)(F)F)C1=O", "effect on": "cell-free assay", "method": "competition with immobilised ligand", "tested at": "1 µM", "remaining binding": "95%"}
{"Structure (SMILES)": "O=C(NCCCN1CCOCC1)c1ccc(Nc2nccc(-c3cc4ccccc4s3)n2)cc1", "effect on": "binding", "method": "competition with immobilised ligand", "tested at": "1 µM", "remaining binding": "92%"}
{"Structure (SMILES)": "CN(C)c1nccc(-c2cnn3ncccc23)n1", "effect on": "binding", "tested at": "1 µM", "remaining binding": "91%"}
{"Structure (SMILES)": "O=C(NCCCN1CCOCC1)c1ccc(Nc2ncc(Cl)c(-c3ccc(Cl)s3)n2)cc1", "effect on": "binding", "method": "competition with immobilised ligand", "tested at": "1 µM", "remaining binding": "100%"}
{"Structure (SMILES)": "CN(CCCC(F)(F)F)c1nccc(-c2cnn3ncccc23)n1", "effect on": "binding", "tested at": "1 µM", "remaining binding": "75%"}
{"Structure (SMILES)": "CCCOc1ccc([C@@H]2[C@@H](C(=O)O)[C@H](c3ccc4c(c3)OCO4)CN2CC(=O)Nc2c(CC)cccc2CC)cc1", "effect on": "cell-free assay", "method": "competition with immobilised ligand", "tested at": "1 µM", "remaining binding": "80%"}
{"Structure (SMILES)": "O=C(c1ccc(Nc2ncc(Cl)c(-c3cc4ccccc4s3)n2)cc1)N1CCC(N2CCCC2)CC1", "effect on": "binding", "method": "competition with immobilised ligand", "tested at": "1 µM", "remaining binding": "79%"}
{"Structure (SMILES)": "COc1ccnn2ncc(-c3ccnc(N(C)C)n3)c12", "effect on": "binding", "tested at": "1 µM", "remaining binding": "100%"}
{"Structure (SMILES)": "FC(F)(F)Oc1cccc(-c2cnc3ccc(-c4ccncc4)nn23)c1", "effect on": "cell-free assay", "method": "competition with immobilised ligand", "tested at": "5 µM", "remaining binding": "80%"}
{"Structure (SMILES)": "O=C1NC(c2ccccn2)Sc2ccccc21 (stereo not shown)", "effect on": "cell-free assay", "method": "competition with immobilised ligand", "tested at": "1 µM", "remaining binding": "55%"}
{"Structure (SMILES)": "c1cncc(-c2cccc(Nc3nccc(NC4CCCCC4)n3)c2)c1", "effect on": "binding", "method": "competition with immobilised ligand", "tested at": "10 µM", "remaining binding": "79%"}
{"Structure (SMILES)": "O=C(N1CCS(=O)(=O)CC1)N1C[C@H](c2ccc(OC(F)(F)F)cc2)C[C@H](c2nc(C3CC3)no2)C1", "effect on": "cell-free assay", "method": "competition with immobilised ligand", "tested at": "1 µM", "remaining binding": "100%"}
{"Structure (SMILES)": "O=C(NCC1CCOCC1)c1n[nH]cc1NC(=O)c1c(F)cccc1F", "effect on": "binding", "method": "competition with immobilised ligand", "tested at": "1 µM", "remaining binding": "75%"}
{"Structure (SMILES)": "N[C@H]1CCN(c2nccc(-c3cnn4ncccc34)n2)C1", "effect on": "binding", "tested at": "1 µM", "remaining binding": "98%"}
{"Structure (SMILES)": "COc1ccc2c(c1)O[C@@H](c1ccc(OC)c(OC)c1)C[C@H]2NC(=O)C1(c2ccc3c(c2)OC(F)(F)O3)CC1", "effect on": "cell-free assay", "method": "competition with immobilised ligand", "tested at": "1 µM", "remaining binding": "77%"}
